# This excerpt belongs to a sample that is enriched for hits.
# T cruzi growth-1 = T. cruzi proliferation inhibition | actives 5.9% (n = 77,000) | inhibition, % at 8.34 µM | T. cruzi beta-gal in NIH3T3, GalScreen luminescence, 90 h;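 active = mean inhibition above about 93%, with at least 55% of replicates each passing it, limit read from the data, passing the limit was not always enough; inconclusive = only one of those two conditions holds; inactive = neither condition holds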
# IDH1 R132H inh = inhibitors of human IDH1 R132H; actives 0.18% (n = 70,000); inhibition, % at 10 µM; AID 624101; IDH1 R132H reductase, diaphorase/resazurin fluorescence, 60 min; O75874; in the data active = inhibition above about 34%; inconclusive = no clear call, values can overlap the other calls; inactive = below about 11%;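 also: 0% = DMSO and 100% = no enzyme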
# KDM4C inh = inhibitors of human demethylase GASC-1 KDM4C. inhibition, % at 12.5 µM. GST-KDM4C 2-372, H3K9me3 peptide, LANCE TR-FRET. Q9H3R0. actives 0.15% (n = 96,000). AID 720574;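 active = mean replicate inhibition above about 25%, with at least 55% of replicates also reaching it, limit read from the data, passing the limit was not always enough; inconclusive = only one of those two conditions met; inactive = neither condition met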
# Target sequence (Q9H3R0 2-372 limits assumed): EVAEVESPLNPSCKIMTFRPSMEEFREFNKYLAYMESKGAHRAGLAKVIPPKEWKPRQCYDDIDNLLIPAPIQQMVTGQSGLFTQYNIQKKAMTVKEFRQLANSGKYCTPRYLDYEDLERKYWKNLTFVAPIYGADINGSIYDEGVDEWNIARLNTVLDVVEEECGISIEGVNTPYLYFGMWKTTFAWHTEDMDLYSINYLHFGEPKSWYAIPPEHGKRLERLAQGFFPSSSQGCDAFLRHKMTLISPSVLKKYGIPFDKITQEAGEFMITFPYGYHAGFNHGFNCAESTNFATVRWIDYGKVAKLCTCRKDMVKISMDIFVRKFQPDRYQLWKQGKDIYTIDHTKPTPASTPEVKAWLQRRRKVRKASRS
#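 reagent = H3K9me3 peptide substrate, Fe(II), 2-oxoglutarate | system = GST-tagged GASC-1 (JMJD2C) catalytic fragment, aa 2-372 | amount = enzyme final amount 10 nM | read-out = Fall in 671/618 emission ratio as inhibition | medium = HEPES buffer, pH 7.5, plus ascorbate | schedule = 30 min reaction, 60 min detection, RT | measured by = LANCE TR-FRET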
# T cruzi growth-2 = inhibitors of T. cruzi proliferation; actives 72% (n = 5,600); shares compounds with T cruzi growth-1; inhibition, % at 8.35 µM; T. cruzi beta-gal in NIH3T3, GalScreen luminescence, 90 h;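 active = mean replicate inhibition above about 95% and at least 55% of replicates individually reaching it, limit read from the data; inconclusive = only one of the two criteria is met; inactive = neither criterion is met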
# T cruzi growth-3 = inhibitors of T. cruzi proliferation | inhibition, % at 2.09 µM | shares compounds with T cruzi growth-1 | actives 21% (n = 5,600) | T. cruzi beta-gal in NIH3T3, GalScreen luminescence, 90 h | AID 651740;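 active = mean inhibition above about 95%, with at least 55% of replicates also reaching it, limit read from the data; inconclusive = meets just one of the two conditions; inactive = meets neither condition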;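 also: plate controls were neutral control median for no effect and positive control median for full effect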
# NIH3T3 tox = cytotoxicity in mouse NIH/3T3 fibroblasts; cytotoxicity (signal decrease), % at 8.35 µM; NIH/3T3 viability, CellTiter-Glo ATP luminescence, 90 h; shares compounds with T cruzi growth-1; actives 14% (n = 5,600);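 active = mean signal decrease across replicates above about 35% based on untreated-well scatter, with enough replicates individually passing, limit read from the data; inconclusive = no rule stated though some were filed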;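 also: 0% = median of neutral control wells and 100% = median of positive control wells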
# 3T3 cytotox 2 = kills mouse NIH/3T3 fibroblasts; shares compounds with T cruzi growth-1; NIH/3T3 viability, CellTiter-Glo ATP luminescence, 90 h; inhibition, % at 24.9 µM; actives 56% (n = 5,600);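 active = mean loss of cell viability signal at or above a set limit, and enough replicates individually reaching it; inconclusive = meets only the mean limit or only the replicate share; inactive = meets neither condition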;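 also: 0% = median of neutral control wells and 100% = median of positive control wells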
# * marks the source's active call; other numbers are inactive results; ? = inconclusive; . = not tested or not shown.
SMILES,T cruzi growth-1,IDH1 R132H inh,KDM4C inh,T cruzi growth-2,T cruzi growth-3,NIH3T3 tox,3T3 cytotox 2
Cc1ccccc1CN(CC(N)=O)S(=O)(=O)c1ccc(Cl)cc1,.,0,.,.,.,.,.
COc1ccc(CN(C)C[C@@H]2Oc3ccc(NC(=O)Cc4cn(C)c5ccccc45)cc3C(=O)N([C@H](C)CO)C[C@@H]2C)cc1,39,-23,0,.,.,.,.
COc1ccc(CN(C)C[C@@H]2Oc3ccc(NC(=O)NC4CCCCC4)cc3CC(=O)N([C@H](C)CO)C[C@@H]2C)cc1,-50,.,-1,.,.,.,.
C[C@@H]1CN([C@@H](C)CO)S(=O)(=O)c2ccc(C#CC3CC3)cc2O[C@H]1CN(C)C(=O)c1ccccc1,?,0,-1,?,53,29,48*
COc1ccc(NC(=O)Nc2ccc3c(c2)CC(=O)N([C@H](C)CO)C[C@@H](C)[C@H](CN(C)CC2CCCCC2)O3)cc1,101*,0,0,96*,70,28,106*
CCNC(=O)[C@@H]1[C@@H](CO)[C@@H]2Cn3c(ccc(-c4ccccc4)c3=O)[C@@H]2N1Cc1ccc2c(c1)OCO2,102*,.,1,101*,0,-31,22
Cn1c(SCC(=O)Nc2ccccc2C(F)(F)F)nnc1-c1ccc(NC(=O)c2ccc(F)cc2)cc1,.,0,.,.,.,.,.
C[C@H](CO)N1C[C@H](C)[C@@H](CN(C)C(=O)Nc2ccccc2)Oc2ncc(C#CC3CCCCC3)cc2C1=O,103*,0,4,106*,37,12,30*
CN1CCN(C(=O)C[C@H]2C=C[C@H](NC(=O)Cc3ccccn3)[C@@H](CO)O2)CC1,-27,0,0,.,.,.,.
CC(C)CC#Cc1ccc2c(c1)O[C@@H](CN(C)Cc1cccnc1)[C@H](C)CN([C@H](C)CO)S2(=O)=O,87,19,-1,.,.,.,.
Cc1ccc(S(=O)(=O)Nc2ccc3c(c2)C(=O)N([C@@H](C)CO)C[C@@H](C)[C@H](CN(C)Cc2ccncc2)OCCCC[C@H](C)O3)cc1,18,5,-1,.,.,.,.
COc1ccccc1C#Cc1ccc2c(c1)O[C@H](CN(C)C)[C@@H](C)CN([C@@H](C)CO)S2(=O)=O,.,0,-1,.,.,.,.
O=C(c1cccc(F)c1)N1CCCCN2[C@H](CO)[C@@H](c3ccc(-c4cncnc4)cc3)[C@@H]2C1,40,.,0,.,.,.,.
CN(C)c1ccc2c(c1)[C@H]1C[C@H](CC(=O)NCCc3ccccc3)O[C@H](CO)[C@H]1O2,54,-11,18,.,.,.,.
O=C(C[C@H]1CC[C@H]2[C@@H](COC[C@@H](O)CN2Cc2ccc(Oc3ccccc3)cc2)O1)N1CCN(c2ccccc2)CC1,127*,.,-1,101*,57,-32,104*
COc1ccc(CN(C)C[C@@H]2OCCCC[C@H](C)Oc3ccc(NC(=O)Nc4ccc(OC)cc4)cc3C(=O)N([C@@H](C)CO)C[C@@H]2C)cc1,100*,2,0,107*,-7,11,63*
C[C@@H]1CCCCO[C@@H](CN(C)S(=O)(=O)c2ccccc2)[C@@H](C)CN([C@@H](C)CO)C(=O)c2cc(NC(=O)Nc3ccccc3)ccc2O1,30,-1,.,.,.,.,.
O=C(O)CCN1C(=O)c2cccc3c([N+](=O)[O-])ccc(c23)C1=O,.,0,.,.,.,.,.
COc1ccc2c3c(n(C)c2c1)[C@H](CO)N(Cc1ccccc1)CC31CN(S(C)(=O)=O)C1,.,.,-1,.,.,.,.
O=C(C1CCC1)N1CCCCN2[C@H](CO)[C@H](c3ccc(-c4ccncc4)cc3)[C@H]2C1,101*,.,-1,92,82,-14,-13
C[C@@H]1CCCCO[C@H](CN(C)C(=O)Nc2ccc(F)cc2)[C@H](C)CN([C@H](C)CO)C(=O)c2cc(NC(=O)c3ccccc3)ccc2O1,?,.,-2,102*,62,11,15
C[C@@H]1CN([C@@H](C)CO)S(=O)(=O)c2ccc(-c3cccc(C#N)c3)cc2O[C@@H]1CN(C)C(=O)Nc1ccccc1F,110*,.,0,97*,88,48*,68*
N#C[C@H]1[C@@H](c2ccc(C#CCC3CCCC3)cc2)[C@@H](CO)N1C(=O)c1ccccn1,97*,0,-1,102*,112*,-25,93*
CCCN1[C@@H]2c3ccc(C4=CCCC4)c(=O)n3C[C@@H]2[C@@H](CO)[C@@H]1C(=O)NCc1cccc(OC)c1,101*,.,-1,73,-36,20,?
CC(C)NC(=O)N(C)C[C@H]1Oc2c(NC(=O)C3CC3)cccc2C(=O)N([C@H](C)CO)C[C@H]1C,97*,1,-1,59,-10,-3,-21
SMILES,T cruzi growth-1,IDH1 R132H inh,KDM4C inh,T cruzi growth-2,T cruzi growth-3,NIH3T3 tox,3T3 cytotox 2
Cc1cccc(S(=O)(=O)N2CC[C@@H]3[C@H]2c2cc(-c4cccc(C#N)c4)ccc2N(C)[C@H]3CO)c1,83,.,-26,.,.,.,.
Cc1cccc(S(=O)(=O)N2CCCCN3[C@H](C2)[C@H](c2ccc(-c4ccccc4)cc2)[C@@H]3CO)c1,93,.,.,.,.,.,.
COc1ccc2c3c([nH]c2c1)[C@H](CO)N(C(=O)c1cccnc1)CC31CN(Cc2ccccc2)C1,.,.,2,.,.,.,.
COc1ccc(-c2nnc3c4ccccc4c(C)nn23)cc1S(=O)(=O)N1CCOCC1,.,0,.,.,.,.,.
O=S(=O)(c1ccccc1)N1CCCCN2[C@H](CO)[C@@H](c3ccc(C#Cc4ccccc4)cc3)[C@H]2C1,103*,.,1,107*,103*,57*,92*
COc1ccc(NC(=O)Nc2cccc3c2O[C@H](CN(C)Cc2ccc(C(=O)Nc4ccccc4N)cc2)[C@H](C)CN([C@@H](C)CO)C3=O)cc1,.,.,-2,.,.,.,.
CN1C(=O)c2cc(NC(=O)c3ccc(F)cc3)ccc2OC[C@@H]2O[C@H](CC(=O)N3CCOCC3)CC[C@@H]21,48,.,4,.,.,.,.
C[C@H](CO)N1C[C@H](C)[C@@H](CN(C)Cc2ccccc2)Oc2ccc(NC(=O)C3CCCCC3)cc2C1=O,-6,.,.,.,.,.,.
COc1ccccc1NC(=O)N1CCCCN2[C@H](CO)[C@H](c3ccc(-c4ccccc4)cc3)[C@H]2C1,108*,.,.,108*,74,23,105*
